Reference: publication PMC8892681 (ACS Omega, 2022)
“Also recorded” adds a separate entry of the source. Read-outs that look alike come from different tables or passages of the source. One block for each compound: values may come before it.

Experiments:
[1] = system: C. difficile strain EDN0008; assay: Time-kill assay against C. difficile; format: cell-based, Clostridioides difficile
C. difficile = assay: MIC by broth microdilution against C. difficile; format: cell-based, Clostridioides difficile
human erythrocytes [2] = assay: Haemolysis assay; format: cell-based; settings: 1 h, 37 °C
Summary of the method: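 Human whole blood collected in K2-EDTA and pelleted at 500 g for 5 min. RBCs washed twice in saline and once in PBS, then diluted 1:50 in PBS. Test compound made at 20× in DMSO and added 1:20 (final 0.125−128 mg/L). Incubated 1 h at 37 °C. Controls were DMSO vehicle and 1% (v/v) Triton X-100. After centrifugation at 500g, supernatant A450 was read. Three biological replicates.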

[3] = Pharmacokinetics and urinary/faecal recovery after oral administration in rats; format: in vivo, Sprague Dawley rats; settings: 30 mg/kg; for AUC(0-inf) / Cmax / Tmax / half-life: male, Sprague Dawley, rat, plasma, po; for % dose in urine (0–48 h): unchanged compound, male Sprague Dawley rats, oral, mean ± SD n = 3
VREfm [4] = assay: MIC by broth microdilution against E. faecium; format: cell-based, Enterococcus faecium; settings: for fold loss in activity against E. faecium: compared with analogue 1
[5] = system: E. faecium strain Aus0085; assay: Time-kill assay against E. faecium; format: cell-based, Enterococcus faecium
VREfm [6] = settings: range of clinically relevant E. faecium strains; cited from earlier work
human erythrocytes [7] = settings: cited from earlier work
HepG2 = settings: cited from earlier work
Caco-2 cell permeability = format: in vitro ADME; settings: human, Caco-2, pH 7.4
Caco-2 cell monolayers = assay: Caco-2 cell permeability; format: in vitro ADME
[8] = exposure to 4 μg/mL, up to 48 h

C. difficile MIC (C. difficile; broth microdilution, 48 h anaerobic, biological triplicate): 2 µg/mL
Compound: CN[C@H](CC(C)C)C(=O)N[C@H]1C(=O)N[C@@H](CC(N)=O)C(=O)N[C@H]2C(=O)N[C@H]3C(=O)N[C@H](C(=O)N[C@H](C(=O)O)c4cc(O)cc(O)c4-c4cc3ccc4O)[C@H](O)c3ccc(c(Cl)c3)Oc3cc2cc(c3O[C@@H]2O[C@H](CO)[C@@H](O)[C@H](O)[C@H]2O[C@H]2C[C@](C)(N)[C@H](O)[C@H](C)O2)Oc2ccc(cc2Cl)[C@H]1O [Vancomycin, vancomycin, reference compound]
killing activity in time-kill assay ([1]; C. difficile EDN0008, 1 at ≥2 × MIC (12–48 μg/mL), vancomycin 8 μg/mL): bacteriostatic activity

AUC(0-inf) [3]: 0.9 ± 0.22 µM·h | Cmax [3]: 160 ± 38 nM | Tmax [3]: 2.5 h | half-life [3]: 2 ± 0.3 h | % dose in urine (0–48 h) [3]: 0.08 ± 0.03%
Compound: Cl.NCCc1ccc(Oc2ccc(-c3noc(-c4ccc(O)cc4)n3)cc2)cc1 [15e, 4-(3-(4-(4-(2-Aminoethyl)phenoxy)phenyl)-1,2,4-oxadiazol-5-yl)phenol Hydrochloride]
time to 100% kill of C. difficile [1]: ≤ 3 h | concentration leading to substantial levels of haemolysis (human erythrocytes [2]): ≥ 64 µg/mL | fold loss in activity against E. faecium (VREfm [4]): 2 fold | time to 100% kill of VREfm ([5]; 4 μg/mL): ≤ 24 h | time to 100% kill of VREfm ([5]; 8 μg/mL (2× MIC of 15e)): ≤ 1 h | regrowth of VREfm in time-kill assay [5, 8]: remained undetectable | regrowth of VREfm in time-kill assay ([5]; exposure to 8 μg/mL): no rebounding growth observed

Compound: Oc1ccc(-c2nc(-c3ccc(Oc4ccccc4)cc3)no2)cc1 [compound 1, 4-(3-(4-Phenoxyphenyl)-1,2,4-oxadiazol-5-yl)phenol]
E. faecium MIC90 (VREfm [6]): 2 µg/mL | killing activity in time-kill assay [1]: rapid bactericidal activity | concentration leading to haemolysis in human erythrocytes (human erythrocytes [7]): > 64 µg/mL | HepG2 viability (HepG2; at concentrations higher than 2 μg/mL): reduced viability | toxicity against HepG2 (HepG2; at the E. faecium MIC90 (2 μg/mL)): not toxic | time to 100% kill of VREfm ([5]; 4 μg/mL): ≤ 24 h | time to 100% kill of VREfm ([5]; 8 μg/mL (2× MIC of 15e)): ≤ 1 h | regrowth of VREfm in time-kill assay [5, 8]: rebounding growth of VREfm was observed after 48 h | regrowth of VREfm in time-kill assay ([5]; exposure to 8 μg/mL): no rebounding growth observed

Compound: Cl.NCc1ccc(Oc2ccc(-c3noc(-c4ccc(O)cc4)n3)cc2)cc1 [15d, 4-(3-(4-(4-(Aminomethyl)phenoxy)phenyl)-1,2,4-oxadiazol-5-yl)phenol Hydrochloride]
fold loss in activity against E. faecium (VREfm [4]): 2 fold

Papp A→B at 120 min (Caco-2 cell permeability): 1.6 ± 0.13 ×10⁻⁶ cm/s | Papp B→A at 120 min (Caco-2 cell permeability): 12 ± 2.7 ×10⁻⁶ cm/s | efflux ratio at 120 min (Caco-2 cell permeability): 7.3
Compound: COC(=O)c1ccccc1-c1c2ccc(=N)cc-2oc2cc(N)ccc12 [rhodamine 123]

AUC(0-inf) [3]: 0.28 ± 0.27 µM·h | Cmax [3]: 39 ± 46 nM | Tmax [3]: 2.8 ± 2 h | half-life [3]: 5.3 ± 2.1 h | % dose in urine (0–48 h) [3]: 0.06 ± 0.03%
Compound: C[N+](C)(C)CCc1ccc(Oc2ccc(-c3noc(-c4ccc(O)cc4)n3)cc2)cc1.[I-] [26a, 2-(4-(4-(5-(4-Hydroxyphenyl)-1,2,4-oxadiazol-3-yl)phenoxy)phenyl)-N,N,N-trimethylethan-1-aminium Iodide]
fold decrease in activity against E. faecium (VREfm [4]; compared with the primary amine 15e): 2 fold | permeability across Caco-2 cell monolayer (in words) (Caco-2 cell monolayers; not detected in acceptor chamber, fully recovered in donor chamber): complete impermeability; also recorded: no detectable permeability

Compound: Cl.NCCc1ccccc1Oc1ccc(-c2noc(-c3ccc(O)cc3)n2)cc1 [15b, 4-(3-(4-(2-(2-Aminoethyl)phenoxy)phenyl)-1,2,4-oxadiazol-5-yl)phenol Hydrochloride]
fold loss in activity against E. faecium (VREfm [4]): 4 fold

Compound: CC(CN)c1ccc(Oc2ccc(-c3noc(-c4ccc(O)cc4)n3)cc2)cc1.Cl (racemic) [15f, (RS)-4-(3-(4-(4-(1-Aminopropan-2-yl)phenoxy)phenyl)-1,2,4-oxadiazol-5-yl)phenol Hydrochloride]
fold loss in potency against C. difficile (C. difficile; compared with the ethyl linker 15e): 5 fold

Papp (Caco-2 cell monolayers; low permeability marker, acceptor solution): < 1 10^–6 cm/s
Compound: lucifer yellow

Compound: O=C(O)CCc1ccc(Oc2ccc(-c3noc(-c4ccc(O)cc4)n3)cc2)cc1 [9g, 3-(4-(4-(5-(4-Hydroxyphenyl)-1,2,4-oxadiazol-3-yl)phenoxy)phenyl)propanoic Acid]
fold loss in potency against C. difficile (C. difficile; 4 position versus same substituent at 2 and 3 positions / analogue 1): 4 fold

Papp A→B at 120 min (Caco-2 cell permeability): 42 ± 2.5 ×10⁻⁶ cm/s
Compound: CC(C)NCC(O)COc1cccc2ccccc12 (centres unmarked) [propranolol]

Compound: Cl.NCCCc1ccc(Oc2ccc(-c3noc(-c4ccc(O)cc4)n3)cc2)cc1 [15h, 4-(3-(4-(4-(3-Aminopropyl)phenoxy)phenyl)-1,2,4-oxadiazol-5-yl)phenol Hydrochloride]
fold increase in activity against E. faecium (VREfm [4]; propylamine versus ethylamine linker (15e)): 2 fold

Compound: Cl.NCc1ccccc1Oc1ccc(-c2noc(-c3ccc(O)cc3)n2)cc1 [15a, 4-(3-(4-(2-(Aminomethyl)phenoxy)phenyl)-1,2,4-oxadiazol-5-yl)phenol Hydrochloride]
fold loss in activity against E. faecium (VREfm [4]): 4 fold
